Assay [1] is described as follows: Superoxide anion scavenging assay.
The nature of assay [2]: DPPH free radical scavenging activity.
The target of a further assay is jack bean urease (Canavalia ensiformis, UniProt P07374). The assay is described as follows: Urease inhibition assay. Type of assay: biochemical.
In assay [3] the target is Bacillus Pasteurii urease (Sporosarcina pasteurii, UniProt P41020). The assay is described as follows: Urease inhibition assay. The settings on record: Enzyme (SEM ±) B.P Urease, IC50, mean ± SEM, 3 experiments. The class given is biochemical.
Bacillus Pasteurii urease, sequence (P41020 whole entry): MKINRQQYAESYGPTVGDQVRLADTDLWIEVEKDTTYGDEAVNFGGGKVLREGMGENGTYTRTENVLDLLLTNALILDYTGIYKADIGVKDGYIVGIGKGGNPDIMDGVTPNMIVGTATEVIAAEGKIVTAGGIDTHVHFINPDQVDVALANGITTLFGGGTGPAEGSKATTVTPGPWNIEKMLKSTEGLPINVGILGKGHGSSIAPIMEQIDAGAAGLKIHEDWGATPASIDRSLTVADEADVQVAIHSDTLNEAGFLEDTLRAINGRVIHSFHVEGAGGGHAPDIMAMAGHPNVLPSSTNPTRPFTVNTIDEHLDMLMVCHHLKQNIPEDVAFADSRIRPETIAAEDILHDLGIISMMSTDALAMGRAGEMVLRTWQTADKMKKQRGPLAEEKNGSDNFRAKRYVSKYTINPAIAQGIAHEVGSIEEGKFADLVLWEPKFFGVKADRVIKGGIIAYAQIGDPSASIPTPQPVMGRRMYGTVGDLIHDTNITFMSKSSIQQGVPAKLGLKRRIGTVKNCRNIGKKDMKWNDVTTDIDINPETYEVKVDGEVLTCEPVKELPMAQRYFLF
Bacillus Pasteurii urease, sequence (P41021 whole entry partner): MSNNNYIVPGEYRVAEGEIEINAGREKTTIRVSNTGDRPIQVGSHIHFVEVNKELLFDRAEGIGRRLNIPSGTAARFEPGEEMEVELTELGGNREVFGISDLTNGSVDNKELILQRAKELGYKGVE
Bacillus Pasteurii urease, sequence (P41022 whole entry partner): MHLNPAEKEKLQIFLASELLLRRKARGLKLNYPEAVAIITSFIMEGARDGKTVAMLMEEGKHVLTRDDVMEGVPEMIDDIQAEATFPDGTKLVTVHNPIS
The next assay addresses α-Glucosidase (Saccharomyces cerevisiae, UniProt P53341). The assay is described as follows: α-Glucosidase inhibition assay. The class given is biochemical. An outline of the steps: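 Test compound (200–800 μg/mL) pre-incubated 5 min at 37 °C with 2 % w/v starch (sucrose) solution in 0.2 M Tris buffer, pH 8.0. 5 mM p-nitrophenyl-α-D-glucopyranoside added intermittently, then α-glucosidase (1 U/mL), 40 min at 35 °C. Stopped with […]; absorbance read at 405 nm. % inhibition = (control − sample)/control × 100; samples above 50 % taken to IC50.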

jack bean urease, sequence (P07374 whole entry, looked up): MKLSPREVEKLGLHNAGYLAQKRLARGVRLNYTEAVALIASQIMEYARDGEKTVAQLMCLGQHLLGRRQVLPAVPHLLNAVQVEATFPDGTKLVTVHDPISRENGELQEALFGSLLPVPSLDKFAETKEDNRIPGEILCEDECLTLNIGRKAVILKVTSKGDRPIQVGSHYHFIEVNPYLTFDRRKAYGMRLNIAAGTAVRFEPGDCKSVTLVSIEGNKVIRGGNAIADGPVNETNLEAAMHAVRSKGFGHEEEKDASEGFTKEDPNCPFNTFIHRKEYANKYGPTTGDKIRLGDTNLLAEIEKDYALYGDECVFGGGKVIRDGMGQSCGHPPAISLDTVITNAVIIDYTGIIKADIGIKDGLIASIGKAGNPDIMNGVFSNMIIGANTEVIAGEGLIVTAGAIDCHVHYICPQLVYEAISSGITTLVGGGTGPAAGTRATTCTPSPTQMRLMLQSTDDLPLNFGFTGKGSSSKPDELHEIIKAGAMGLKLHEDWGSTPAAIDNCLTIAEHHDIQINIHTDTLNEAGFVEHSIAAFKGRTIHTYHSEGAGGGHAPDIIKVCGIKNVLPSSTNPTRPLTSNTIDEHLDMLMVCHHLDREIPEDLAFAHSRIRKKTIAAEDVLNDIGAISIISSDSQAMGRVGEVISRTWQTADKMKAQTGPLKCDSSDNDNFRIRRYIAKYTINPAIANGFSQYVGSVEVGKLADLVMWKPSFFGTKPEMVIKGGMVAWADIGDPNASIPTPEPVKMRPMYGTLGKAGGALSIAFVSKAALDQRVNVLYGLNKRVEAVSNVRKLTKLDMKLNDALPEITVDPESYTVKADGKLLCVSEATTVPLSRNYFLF
α-Glucosidase, sequence (P53341 whole entry): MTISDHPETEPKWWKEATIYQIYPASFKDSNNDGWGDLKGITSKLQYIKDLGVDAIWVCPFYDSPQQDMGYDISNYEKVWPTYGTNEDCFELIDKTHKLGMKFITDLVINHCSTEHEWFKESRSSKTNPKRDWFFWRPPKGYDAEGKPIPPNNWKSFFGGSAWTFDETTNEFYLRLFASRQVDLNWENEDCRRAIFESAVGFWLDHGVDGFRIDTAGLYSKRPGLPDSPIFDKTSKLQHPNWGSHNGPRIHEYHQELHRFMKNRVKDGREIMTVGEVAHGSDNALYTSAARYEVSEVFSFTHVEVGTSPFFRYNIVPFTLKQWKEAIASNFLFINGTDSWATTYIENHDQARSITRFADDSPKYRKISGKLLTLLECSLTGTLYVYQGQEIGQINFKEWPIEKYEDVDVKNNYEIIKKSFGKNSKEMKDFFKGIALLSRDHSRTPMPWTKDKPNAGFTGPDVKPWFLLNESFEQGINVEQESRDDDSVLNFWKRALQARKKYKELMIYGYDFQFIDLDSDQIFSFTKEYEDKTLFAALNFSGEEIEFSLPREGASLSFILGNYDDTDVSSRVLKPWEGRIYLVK

On to `COc1ccc(S(=O)(=O)N(Cc2ccccc2)c2nccs2)cc1` [Compound 20, N-Benzyl-4-methoxy-N-(thiazol-2-yl)benzenesulfonamide], for which the “superoxide anion % scavenging” value in assay [1] (25 μM) is 31 ± 0.02%; in assay [1] (50 μM), 54 ± 0.12%; in assay [1] (75 μM), 79 ± 0.22%; in assay [1] (100 μM), 85 ± 0.25%. The IC50 is 40 ± 0.06 µM in assay [1] (read-out: superoxide anion scavenging IC50); 43.5 ± 0.03 µM in assay [2] (read-out: DPPH scavenging IC50); 20.6 ± 0.41 µM at jack bean urease (Enzyme (SEM ±) J.B Urease, IC50, mean ± SEM, 3 experiments); 38.01 ± 0.06 µM in the assay “ABTS method” (read-out: ABTS scavenging IC50); 22.1 ± 0.35 µM in assay [3]. In addition, the “DPPH % Scavenging” value is 35.2 ± 0.1% in assay [2] (25 μM), 49.2 ± 0.01% in assay [2] (50 μM), 56.3 ± 0.83% in assay [2] (75 μM) and 80.2 ± 0.01% in assay [2] (100 μM). In addition, on jack bean urease, the “Types of inhibition (urease)” value is listed as “Competitive”. Also, the “ABTS % Scavenging” value was 15.04 ± 0.2% in the assay “ABTS method” (10 μM); 22.02 ± 0.05% in “ABTS method” (20 μM); 45.08 ± 0.06% in the assay “ABTS method” (30 μM); 61.01 ± 0.03% in the assay “ABTS method” (40 μM); 82.03 ± 0.07% in “ABTS method” (50 μM). At α-Glucosidase, the “Type of Inhibition (α-glucosidase and α-amylase)” value is “Non-competitive”.

Values taken from paper PMC11327602 (Heliyon, 2024).
